Assay results: ChEMBL document CHEMBL5584325, “Discovery of novel coumarin triazolyl and phenoxyphenyl triazolyl derivatives targeting amyloid beta aggregation-mediated oxidative stress and neuroinflammation for enhanced neuroprotection” (RSC Med Chem, 2024)
The source made the active and inactive calls. The rule behind the calls is not given here.

What was measured:
[1] = molecular target: T1, Amyloid-beta precursor protein (Homo sapiens, UniProt P05067); experiment: Inhibition of amyloid beta (1 to 42) (unknown origin) aggregation at 100 uM incubated for 48 hrs by ThioflavinT staining based fluorescence assay relative to control
How it was run: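 Compound in DMSO (1 μl of a 1 mM solution) mixed with 9 μl of 25 μM Aβ1–42 in Tris pH 7.4. Incubated 48 h at 37 °C without agitation, then 200 μl of 5 μM ThT added. Fluorescence read at ex 446/em 500 nm; % inhibition vs DMSO control, solvent blank subtracted.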

[2] = molecular target: T1, Amyloid-beta precursor protein; experiment: Inhibition of amyloid beta (1 to 42) (unknown origin) aggregation incubated for 48 hrs by ThioflavinT staining based fluorescence assay
BV-2 [3] = experiment: Cytotoxicity against mouse BV-2 cells assessed as reduction in cell viability at 10 to 200 uM measured after 24 hrs by MTT assay; assay type: toxicity, cell-based; conditions: bv-2, 24 h, dose 10-200 µM
How it was run: (§1)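 BV-2 microglia grown in DMEM with 10% FBS, HEPES and Glutamax at 37 °C, 5% CO2, seeded overnight at 1 × 10^4 cells/well. Compound alone at 0–200 μM (range extended lower where needed) for 24 h. MTT 2 h at 37 °C, formazan dissolved in DMSO, A570 read. Used to pick non-toxic concentrations.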

[4] = Octanol/water partition coefficient, log P of the compound incubated for 2 hrs under shaking condition by HPLC analysis; assay type: physicochemical
How it was run: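 Shake-flask log P: 10 mM stock (DMSO, or octanol for highly lipophilic compounds) partitioned between mutually saturated octanol and water at three phase ratios. Shaken 2 h at 25 ± 1 °C, phases separated, each phase quantified by C18 HPLC-UV. Mobile phase 0.1% formic acid:methanol 40:60; log P averaged over the three ratios.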

BV-2 [5] = experiment: Cytotoxicity against mouse BV-2 cells assessed as reduction in cell viability at 20 uM measured after 24 hrs by MTT assay; assay type: toxicity, cell-based; conditions: bv-2, 24 h; how it was run: as §1
BV-2 [6] = experiment: Neuroprotective activity in amyloid beta (1 to 42)-induced cytotoxicity in mouse BV-2 cells assessed as cell viability at 20 uM measured after 24 hrs by MTT assay (reference value: 54.96 +/- 1.12%); assay type: functional; conditions: read-out: Activity
BV-2 [7] = experiment: Neuroprotective activity in amyloid beta (1 to 42)-induced morphological changes in mouse BV-2 cells at 20 uM; assay type: functional, cell-based
BV-2 [8] = experiment: Cytotoxicity against mouse BV-2 cells assessed as reduction in cell viability at 150 uM measured after 24 hrs by MTT assay; assay type: toxicity, cell-based; conditions: bv-2, 24 h; how it was run: as §1
BV-2 [9] = experiment: Neuroprotective activity in amyloid beta (1 to 42)-induced cytotoxicity in mouse BV-2 cells assessed as cell viability at 150 uM measured after 24 hrs by MTT assay (reference value: 54.96 +/- 1.12%); assay type: functional; conditions: read-out: Activity
BV-2 [10] = experiment: Cytotoxicity against mouse BV-2 cells assessed as reduction in cell viability at 40 uM measured after 24 hrs by MTT assay; assay type: toxicity, cell-based; conditions: bv-2, 24 h; how it was run: as §1
BV-2 [11] = experiment: Neuroprotective activity in amyloid beta (1 to 42)-induced cytotoxicity in mouse BV-2 cells assessed as cell viability at 40 uM measured after 24 hrs by MTT assay (reference value: 54.96 +/- 1.12%); assay type: functional; conditions: read-out: Activity
[12] = Induction of ROS generation in mouse BV-2 cells at 40 uM measured after 24 hrs by DCFH-DA staining based fluorescence assay; assay type: toxicity, cell-based; conditions: bv-2, 24 h
How it was run: (§2)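 BV-2 cells seeded overnight at 1 × 10^4/well, compound alone (no Aβ). Cells loaded with 20 μM (final) DCFH-DA for 30 min at 37 °C, washed, then given conditioned medium for 24 h. Fluorescence read at ex […] nm. Expressed as % of control; n = 3 in triplicate, one-way ANOVA with LSD.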

BV-2 [13] = experiment: Neuroprotective activity in amyloid beta (1 to 42)-induced oxidative stress in mouse BV-2 cells assessed as intracellular ROS level at 40 uM measured after 24 hrs by DCFH-DA staining based fluorescence assay (reference value: 150.91 +/- 0.49%); assay type: functional
BV-2 [14] = experiment: Neuroprotective activity in amyloid beta (1 to 42)-induced inflammation in mouse BV-2 cells assessed as IL-1beta mRNA expression at 40 uM measured after 24 hrs by SYBR green staining based qRT-PCR analysis (reference value: 1.53 +/- 0.13%); assay type: functional
BV-2 [15] = experiment: Neuroprotective activity in amyloid beta (1 to 42)-induced inflammation in mouse BV-2 cells assessed as […] in IL-6 mRNA expression at 40 uM measured after 24 hrs by SYBR green staining based qRT-PCR analysis relative to control; assay type: functional
[16] = molecular target: T1, Amyloid-beta precursor protein; experiment: Inhibition of amyloid beta (1 to 42) aggregation in mouse BV-2 cells exposed to amyloid-beta (1 to 42) (unknown origin) at 40 uM measured after 24 to 48 hrs by thioflavin T staining based fluorescence assay; assay type: cell-based; conditions: time 24-48 hrs
SH-SY5Y [17] = experiment: Neuroprotective activity against human SH-SY5Y cells co-cultured with 40 uM compound pretreated BV-2 cells exposed to amyloid beta (1 to 42) assessed as cell viability measured after 24 hrs by MTT assay (reference value: 80.62 +/- 0.86%); assay type: functional; conditions: read-out: Activity
BV-2 [18] = experiment: Cytotoxicity against mouse BV-2 cells assessed as reduction in cell viability at 2.5 uM measured after 24 hrs by MTT assay; assay type: toxicity, cell-based; conditions: bv-2, 24 h; how it was run: as §1
BV-2 [19] = experiment: Neuroprotective activity in amyloid beta (1 to 42)-induced cytotoxicity in mouse BV-2 cells assessed as cell viability at 2.5 uM measured after 24 hrs by MTT assay (reference value: 54.96 +/- 1.12%); assay type: functional; conditions: read-out: Activity
[20] = Induction of ROS generation in mouse BV-2 cells at 2.5 uM measured after 24 hrs by DCFH-DA staining based fluorescence assay; assay type: toxicity, cell-based; conditions: bv-2, 24 h; how it was run: as §2
BV-2 [21] = experiment: Neuroprotective activity in amyloid beta (1 to 42)-induced oxidative stress in mouse BV-2 cells assessed as intracellular ROS level at 2.5 uM measured after 24 hrs by DCFH-DA staining based fluorescence assay (reference value: 150.91 +/- 0.49%); assay type: functional
BV-2 [22] = experiment: Neuroprotective activity in amyloid beta (1 to 42)-induced inflammation in mouse BV-2 cells assessed as TNFalpha mRNA expression at 2.5 uM measured after 24 hrs by SYBR green staining based qRT-PCR analysis (reference value: 1.73 +/- 0.22%); assay type: functional
BV-2 [23] = experiment: Neuroprotective activity in amyloid beta (1 to 42)-induced inflammation in mouse BV-2 cells assessed as IL-1beta mRNA expression at 2.5 uM measured after 24 hrs by SYBR green staining based qRT-PCR analysis (reference value: 1.53 +/- 0.13%); assay type: functional
BV-2 [24] = experiment: Neuroprotective activity in amyloid beta (1 to 42)-induced inflammation in mouse BV-2 cells assessed as change in IL-6 mRNA expression at 2.5 uM measured after 24 hrs by SYBR green staining based qRT-PCR analysis; assay type: functional, cell-based
[25] = molecular target: T1, Amyloid-beta precursor protein; experiment: Inhibition of amyloid beta (1 to 42) aggregation in mouse BV-2 cells exposed to amyloid-beta (1 to 42) (unknown origin) at 2.5 uM measured after 24 to 48 hrs by thioflavin T staining based fluorescence assay; assay type: cell-based; conditions: time 24-48 hrs
BV-2 [26] = experiment: Neuroprotective activity in amyloid beta (1 to 42)-induced morphological changes in mouse BV-2 cells assessed as appearance of healthy cells at 2.5 uM; assay type: functional, cell-based
SH-SY5Y [27] = experiment: Neuroprotective activity against human SH-SY5Y cells co-cultured with 2.5 uM compound pretreated BV-2 cells exposed to amyloid beta (1 to 42) assessed as cell viability measured after 24 hrs by MTT assay (reference value: 80.62 +/- 0.86%); assay type: functional; conditions: read-out: Activity
[28] = molecular target: T1, Amyloid-beta precursor protein; experiment: Inhibition of amyloid beta (1 to 42) (unknown origin) aggregation assessed as reduction in amyloid beta fibril formation at 2.5 uM measured after 48 hrs by transmission electron microscopy
[29] = molecular target: T1, Amyloid-beta precursor protein; experiment: Inhibition of amyloid beta (1 to 42) (unknown origin) aggregation assessed as appearance of collapsed amyloid beta fibrils at 2.5 uM measured after 48 hrs by transmission electron microscopy
BV-2 [30] = experiment: Neuroprotective activity in amyloid beta (1 to 42)-induced inflammation in mouse BV-2 cells assessed as TNFalpha mRNA expression at 40 uM measured after 24 hrs by SYBR green staining based qRT-PCR analysis (reference value: 1.73 +/- 0.22%); assay type: functional

T1 sequence (P05067 whole entry): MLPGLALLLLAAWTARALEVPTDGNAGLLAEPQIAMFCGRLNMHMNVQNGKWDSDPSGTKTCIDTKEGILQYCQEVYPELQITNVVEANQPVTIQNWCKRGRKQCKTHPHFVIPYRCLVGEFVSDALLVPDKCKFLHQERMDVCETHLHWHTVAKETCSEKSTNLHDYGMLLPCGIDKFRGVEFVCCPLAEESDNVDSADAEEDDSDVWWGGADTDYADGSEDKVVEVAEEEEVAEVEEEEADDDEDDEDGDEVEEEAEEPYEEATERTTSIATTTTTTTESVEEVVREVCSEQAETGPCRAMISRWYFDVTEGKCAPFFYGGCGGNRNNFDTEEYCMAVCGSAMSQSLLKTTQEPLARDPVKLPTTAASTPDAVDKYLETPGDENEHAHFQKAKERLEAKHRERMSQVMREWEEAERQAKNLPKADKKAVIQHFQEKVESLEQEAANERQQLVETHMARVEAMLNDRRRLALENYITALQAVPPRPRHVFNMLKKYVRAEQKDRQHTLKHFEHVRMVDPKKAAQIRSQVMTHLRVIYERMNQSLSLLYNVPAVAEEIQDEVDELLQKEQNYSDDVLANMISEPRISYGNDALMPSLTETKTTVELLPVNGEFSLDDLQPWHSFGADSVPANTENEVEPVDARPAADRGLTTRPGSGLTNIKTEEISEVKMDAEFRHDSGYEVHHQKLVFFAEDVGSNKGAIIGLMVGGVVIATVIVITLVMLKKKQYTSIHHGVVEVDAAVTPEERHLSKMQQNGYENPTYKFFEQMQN

| SMILES | inhibition [1] [%] | IC50 [2] [µM] | logP at 2 h [4] | further results |
| --- | --- | --- | --- | --- |
| COc1cc(C(=O)NCc2cn(-c3ccc(Oc4ccccc4)cc3)nn2)ccc1O | > 50 | 1.15 | 4.26 | Activity (BV-2 [5]): Non-Toxic; viability at 20 µM (BV-2 [6]): 34.5%; Activity (BV-2 [7]): Active |
| O=C(Cc1ccccc1[N+](=O)[O-])NCc1cn(-c2ccc(Oc3ccccc3)cc2)nn1 | > 50 | 69.2 | 3.76 | – |
| O=C(NCc1cn(-c2ccc(Oc3ccccc3)cc2)nn1)c1ccccc1 | < 50 | – | 4.21 | Activity (BV-2 [8]): Non-Toxic; viability at 150 µM (BV-2 [9]): 31.6% |
| COc1cc(/C=C/C(=O)NCc2cn(-c3ccc(Oc4ccccc4)cc3)nn2)ccc1O | > 50 | 0.04 | 4.44 | Activity (BV-2 [10]): Non-Toxic; viability at 40 µM (BV-2 [11]): 60.8%; Activity [12]: Non-Toxic; Activity (BV-2 [13]): 137.18%; Activity (BV-2 [14]): 0.05%; Activity (BV-2 [15]): 2.04%; inhibition [16]: Active; viability at 40 µM (SH-SY5Y [17]): 87.2% |
| COc1cc(C(=O)NCc2cn(-c3cc4ccccc4oc3=O)nn2)ccc1O | < 50 | – | 1.95 | – |
| O=C(OCc1cn(-c2cc3ccccc3oc2=O)nn1)c1ccccc1 | < 50 | – | 2.38 | – |
| O=C(NCc1cn(-c2cc3ccccc3oc2=O)nn1)c1ccccc1 | < 50 | – | 2.25 | – |
| COc1cc(C(=O)OCc2cn(-c3cc4ccccc4oc3=O)nn2)ccc1O | < 50 | – | 2.61 | – |
| O=C(Cc1ccccc1[N+](=O)[O-])OCc1cn(-c2cc3ccccc3oc2=O)nn1 | > 50 | 17.7 | 2.41 | – |
| COc1cc(/C=C/C(=O)NCc2cn(-c3cc4ccccc4oc3=O)nn2)ccc1O | < 50 | – | 2.65 | Activity (BV-2 [10]): Non-Toxic; viability at 40 µM (BV-2 [11]): 75.4%; Activity [12]: Non-Toxic; Activity (BV-2 [13]): 76.83%; Activity (BV-2 [30]): 0.64%; Activity (BV-2 [14]): 0.47%; Activity (BV-2 [15]): inactive; inhibition [16]: Active; viability at 40 µM (SH-SY5Y [17]): 88.3% |
| O=C(OCc1cn(-c2cc3ccccc3oc2=O)nn1)c1ccccc1O | < 50 | – | 2.65 | – |
| O=C(OCc1cn(-c2ccc(Oc3ccccc3)cc2)nn1)c1ccccc1O | < 50 | – | 5.18 | – |
| O=C(NCc1cn(-c2cc3ccccc3oc2=O)nn1)c1ccccc1O | < 50 | – | 2.02 | – |

Further lines, with some results ahead:

| inhibition [1] [%] | IC50 [2] [µM] | logP at 2 h [4] | SMILES | further results |
| --- | --- | --- | --- | --- |
| > 50 | 0.003 | 4.47 | COc1cc(C(=O)OCc2cn(-c3ccc(Oc4ccccc4)cc3)nn2)ccc1O | Activity (BV-2 [3]): Toxic |
| > 50 | 11.6 | 1.9 | O=C(Cc1ccccc1[N+](=O)[O-])NCc1cn(-c2cc3ccccc3oc2=O)nn1 | – |
| < 50 | – | – | O=C(NCc1cn(-c2ccc(Oc3ccccc3)cc2)nn1)c1ccccc1O | logP ([4]; 2 h): Not Determined(Insoluble) |
| > 50 | 36.7 | 4.29 | O=C(Cc1ccccc1[N+](=O)[O-])OCc1cn(-c2ccc(Oc3ccccc3)cc2)nn1 | – |
| > 50 | 0.008 | 2.64 | COc1cc(/C=C/C(=O)OCc2cn(-c3cc4ccccc4oc3=O)nn2)ccc1O | Activity (BV-2 [18]): Non-Toxic; viability at 2.5 µM (BV-2 [19]): 71.3%; Activity [20]: Non-Toxic; Activity (BV-2 [21]): 107.04%; Activity (BV-2 [22]): 1.09%; Activity (BV-2 [23]): 0.71%; Activity (BV-2 [24]): inactive; inhibition [25]: Active; Activity (BV-2 [26]): Active; viability at 2.5 µM (SH-SY5Y [27]): 91.5%; inhibition [28]: Active; inhibition [29]: Active |
| > 50 | 4.73 | 5.19 | O=C(OCc1cn(-c2ccc(Oc3ccccc3)cc2)nn1)c1ccccc1 | Activity (BV-2 [5]): Non-Toxic; viability at 20 µM (BV-2 [6]): 54.1% |
| > 50 | – | – | COc1cc(/C=C/C(=O)CC(=O)/C=C/c2ccc(O)c(OC)c2)ccc1O | – |
